DSG3 Ab inh = inhibitors of pemphigus antibody binding to human desmoglein-3; DSG3-coupled beads, scFv-anti-DSG3-GFP binding, flow cytometry; active compounds read low; binding (percent of control), % at 10 µM; 310,000 compounds, 0.48% hits; AID 588358;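 active = binding more than 3 SD below its plate's average and above zero; inconclusive = below that plate limit but binding exactly zero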;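 also: hits lower antibody fragment binding to DSG3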
T cell HTS = modulates CD8 T cell binding to vesicles; 2C CD8+ T cell-vesicle binding, flow cytometry; active compounds read low; response (vesicle binding), % at 7 µM; 330,000 compounds, 0.068% hits; AID 2052;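 active = response, share of CD8 T cells binding vesicles, and their 90th percentile fluorescence all below set limits, cut at about 80% in these data, passing the limit was not always enough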;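 also: values below 100% mean blocked vesicle binding to the CD8+ T cells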
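Benchmarks: naked versus QL9-loaded vesicles / Assay system: purified 2C TCR transgenic mouse naive CD8+ T cells / Technique: high-throughput flow cytometry with anti-B7-1 and anti-CD8 staining / Timing: Cell–vesicle co-incubation 1.5 h at 37 °C, staining 20 min on ice / Read-out: percent CD8+ FL2 mean versus row control / Probe or stimulus: QL9-loaded Drosophila micro-vesicles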
GPR7 antagonist = blocks human GPR7 receptor signaling | 290,000 compounds, 1.1% hits | inhibition, % at 4.4 µM | P48145 | AID 1861 | GPR7-expressing cells, fluorescence antagonist assay; in the data active = inhibition above about 16%, passing the limit was not always enough;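 also: cells stimulated with the agonist NPW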
Target sequence (P48145 whole entry, looked up): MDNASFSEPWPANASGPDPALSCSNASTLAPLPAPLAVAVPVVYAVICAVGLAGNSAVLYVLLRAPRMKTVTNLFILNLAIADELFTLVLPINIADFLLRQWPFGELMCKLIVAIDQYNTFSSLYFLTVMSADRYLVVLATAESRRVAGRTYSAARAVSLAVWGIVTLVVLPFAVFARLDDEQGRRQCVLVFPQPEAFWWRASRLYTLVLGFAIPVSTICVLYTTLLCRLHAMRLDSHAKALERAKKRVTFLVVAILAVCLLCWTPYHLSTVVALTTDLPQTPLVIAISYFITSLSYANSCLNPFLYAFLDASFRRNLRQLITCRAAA
CHT allo act = allosterically activates the human high affinity choline transporter | B-score at 10 µM | 310,000 compounds, 0.49% hits | CHT-expressing cells, membrane potential dye, choline EC20; active compounds read high; LV-AA mutant CHT in HEK293 cells | Q9GZV3;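 active = initial fluorescence not abnormally high and integrated response B-score, plate-corrected, over 3 SD above library mean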
pCIP destab = p/CIP protein destabilization. 290,000 compounds, 0.01% hits. Q05BA5. F442A p/CIP-EGFP cells, EGFP fluorescence, 16 h. decrease of EGFP signal, % at 10 µM;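 active = EGFP signal decrease of at least 30% at 10 µM or well 3 SD below plate mean, unless failing retest; inactive = the rest, including hits failing retest or dose response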
CHT inh = inhibits the human high affinity choline transporter | Q9GZV3 | CHT-expressing cells, membrane potential dye, choline response; active compounds read low | 310,000 compounds, 0.86% hits | B-score at 10 µM | AID 488975;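 active = B-score over 3 SD under the library average, and starting fluorescence ratio not unusually high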;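 also: choline stimulus applied at its EC90 after an EC20 pre-addition; B-score computed on integrated fluorescence ratio after choline addition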
CHT inh conf = human CHT inhibition, confirmatory screen; shares compounds with CHT inh; CHT-expressing cells, choline membrane potential dye; LV-to-AA substituted CHT, HEK293 cells; CHT activity remaining % of control (active compounds read low), % at 10 µM; 2,400 compounds, 70% hits;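 active = choline transporter activity left, mean of duplicates at 10 µM, below buffer-only control mean minus 3 SD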;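 also: depolarization triggered by choline at its EC90 following an EC20 pre-addition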
HEK293 MPD ctr = counter-screen for CHT inhibitors: effect in parental HEK293 cells. shares compounds with CHT inh. membrane potential dye, choline response; active = decrease or increase beyond buffer ±3SD. membrane potential ratio readout (active if shifted either direction beyond buffer ±3SD; no single direction) at 10 µM. 2,400 compounds, 4% hits;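 also: parental cells lack the transporter so any hit is non-specific; ratio is peak minus trough fluorescence over baseline after EC90 choline challenge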
Large screens that a line does not name were inactive (follow-up assays come after a bar, where shown). An excerpt weighted towards active compounds, which were near 2.3% of everything screened.

Cn1c(-c2ccc3ccccc3n2)[n+](C)c2ccccc21	none
CCOc1ccccc1NC(=O)COc1coc(CN2CCc3ccccc32)cc1=O	none (no result: GPR7 antagonist, pCIP destab)
CN(Cc1ccccc1)S(=O)(=O)c1ccc2[nH]cc(C(=O)NCC3CCCO3)c(=O)c2c1 (centres undefined)	CHT inh -10 | CHT inh conf 43% | HEK293 MPD ctr inactive
CN1CCN(C(=O)CCN2C(=O)/C(=C/c3cccc(Br)c3)SC2=S)CC1	CHT inh -5.2 | CHT inh conf 70.4% | HEK293 MPD ctr inactive
O=[N+]([O-])c1cc(Br)cc(C=Nc2ccc3c(c2)OCO3)c1O	CHT inh -8 | CHT inh conf 32% | HEK293 MPD ctr inactive
N#CCCn1cc(C(=O)CN2C(=O)NC3(CCc4ccccc43)C2=O)c2ccccc21 (centres undefined)	none (no result: T cell HTS, GPR7 antagonist, CHT allo act, pCIP destab, CHT inh)
COc1ccc(CNC(=O)CN(C)S(=O)(=O)c2ccc3c(c2)c(=O)n(C)c(=O)n3C)cc1	none (no result: T cell HTS)
Cc1ccc(C(=O)N2[C@@H]3CN(C)C(=O)[C@@]2(C)[C@H]2C(=O)N(C)C(=O)[C@@H]32)cc1	none (no result: T cell HTS, GPR7 antagonist, CHT allo act, pCIP destab, CHT inh)
O=C(COc1ccc([N+](=O)[O-])cc1)NNC(=O)C1COc2ccccc2O1 (centres undefined)	none (no result: T cell HTS, GPR7 antagonist, CHT allo act, pCIP destab, CHT inh)
CCCn1c(=S)[nH]c2ccccc2c1=O	none
COc1cc(C=O)ccc1OCCOCCOc1ccccc1Cl	CHT inh -5.56 (no result: DSG3 Ab inh) | CHT inh conf 63.4% | HEK293 MPD ctr inactive
CCN1CCN(C(=O)CCc2nc3ccccc3n2-c2ccccc2)CC1	CHT inh -6.1 | CHT inh conf 40% | HEK293 MPD ctr inactive
CN(C)S(=O)(=O)N1CCC(Oc2ccc(C(=O)NC3CCOC(C)(C)C3)cc2)CC1 (centres undefined)	DSG3 Ab inh inconclusive
CC1CCN(C(=O)CSCC(=O)Nc2nc(-c3cccs3)cs2)CC1	CHT inh -5.3 | CHT inh conf inactive | HEK293 MPD ctr inactive
CN(Cc1ccccc1)c1nc(N)nc(Cl)c1C=O	CHT inh -5.5 (no result: DSG3 Ab inh) | CHT inh conf 33% | HEK293 MPD ctr inactive
O=S1c2ccccc2Sc2ccccc21	none (no result: T cell HTS, GPR7 antagonist, CHT allo act, pCIP destab, CHT inh)
CC(C)Nc1nc(Cl)nc(N(C#N)CN2C(=O)c3ccccc3S2(=O)=O)n1	none
O=C1NN(c2ccccc2)C(=O)/C1=C/c1coc2ccccc2c1=O	CHT inh -5.3 | CHT inh conf 31% | HEK293 MPD ctr inactive
Cc1ccc(-c2nnn(CC(=O)N(CCN3CCOCC3)C(C(=O)NC(C)(C)C)c3ccco3)n2)cc1 (centres undefined)	CHT inh -6.2 | CHT inh conf 24% | HEK293 MPD ctr -10
COc1ccccc1Nc1nnc(SCC2CCCCO2)s1 (centres undefined)	CHT inh -6.3 | CHT inh conf 57% | HEK293 MPD ctr inactive
COCCN(C(=O)COC(=O)c1ccc2ccccc2c1)c1c(N)n(Cc2ccccc2)c(=O)[nH]c1=O	none (no result: T cell HTS, GPR7 antagonist, CHT allo act, pCIP destab, CHT inh)
Cc1ccc(Nc2nnc(-c3ccc(N4CCOCC4)c([N+](=O)[O-])c3)c3ccccc23)cc1	CHT inh -5.4 | CHT inh conf 59% | HEK293 MPD ctr inactive
O=C(NNS(=O)(=O)c1ccc([N+](=O)[O-])cc1)c1ccc2ccccc2c1O	CHT inh -5 | CHT inh conf 42% | HEK293 MPD ctr inactive
O=C(CCCN1C(=O)/C(=C/c2ccccc2)SC1=S)N1CCOCC1	CHT inh -5.64 | CHT inh conf inactive | HEK293 MPD ctr inactive
CCCCCCN1C2=NCCN2c2ccccc21	none
O=[N+]([O-])c1cccc(/C=N/Nc2ccccn2)c1	none
Cn1cc([N+](=O)[O-])c(C(=O)N/N=C/c2cc3c(cc2Br)OCO3)n1	CHT inh -9.1 | CHT inh conf inactive | HEK293 MPD ctr inactive
CC(C)(C)N(NC(=O)Nc1ccccc1)C(=O)c1ccccc1	CHT inh -6.07 | CHT inh conf inactive | HEK293 MPD ctr inactive
